ChEMBL document CHEMBL4028848, “Discovery of N-{4-[5-(4-Fluorophenyl)-3-methyl-2-methylsulfanyl-3H-imidazol-4-yl]-pyridin-2-yl}-acetamide (CBS-3595), a Dual p38α MAPK/PDE-4 Inhibitor with Activity against TNFα-Related Diseases” (J Med Chem, 2017)
Calls of active or inactive are those of the source. No cut-off for these calls is given here.

Columns and labels:
[1] = molecular target: Mitogen-activated protein kinase 14 (Homo sapiens, UniProt Q16539); assay: Inhibition of p38MAPK alpha (unknown origin) at 10 uM relative to control
[2] = molecular target: Mitogen-activated protein kinase 12 (Homo sapiens) (UniProt P53778); assay: Inhibition of p38MAPK gamma (unknown origin) at 10 uM relative to control
[3] = molecular target: Mitogen-activated protein kinase 11 (Homo sapiens) (UniProt Q15759); assay: Inhibition of p38MAPK beta (unknown origin) at 10 uM relative to control
[4] = Drug excretion in human urine at 10 to 50 mg, po administered as single dose up to 36 hrs; type: ADME, organism-based; settings: read-out: Drug excretion
Outline: (§1)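 Healthy subjects, single oral dose. Urine collected at 0–6, 6–12, 12–24 and 24–36 h post dose and analysed for parent and metabolite. Excreted amount expressed relative to administered dose.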

Rattus norvegicus [5] = assay: Toxicity in Sprague-Dawley rat assessed as increase in hunched posture at 150 mg/kg, po administered via gavage for daily 28 days followed by 2 weeks off without dosing; type: organism-based; settings: in vivo
[6] = Drug uptake in LPS-stimulated female Lewis rat serum at 10 mg/kg, po pretreated for 3 hrs followed by LPS addition measured after 1.5 hrs post dose; type: ADME, organism-based; settings: read-out: Drug uptake
Outline: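 Female Lewis rats, n = 8/group, dosed orally at 10 mg/kg at 1, 3 or 5 h before LPS challenge. Serum aliquots taken 1.5 h after LPS were used to measure drug concentration.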

[7] = Apparent permeability in human Caco2 cells at 10 uM; type: ADME, cell-based; settings: Caco-2
Mus musculus [8] = assay: In vivo inhibition of P38 MAPKalpha in BALB/c mouse assessed as decrease in LPS/GalN-stimulated TNFalpha level in plasma at 10 mg/kg, po administered via gavage pretreated for 1 hr followed by LPS/GalN addition measured after 1.5 hrs relative to control; type: functional
Outline: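 Male BALB/c mice, n = 6/group, given 3, 10 or 30 mg/kg orally by gavage 1 h before i.p. D-GalN (500 mg/kg) plus LPS (1.5 μg/kg). Blood was taken by cardiac puncture and plasma TNFα measured against a vehicle-only control.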

[9] = AUC (0 to infinity) in Beagle dog at 40 mg/kg, po by LC-MS/MS analysis; type: ADME, organism-based, Canis lupus familiaris; design: dose 40 mg/kg, time infinity, route oral; settings: in vivo
Outline: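 Toxicokinetics from a maximum-tolerated-dose study in four Beagle dogs given 40 mg/kg orally. Plasma levels of both parent and its predominant metabolite were monitored.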

[10] = Drug metabolism in cynomolgus monkey liver microsomes assessed as N-(4-(4-(4-fluorophenyl)-1-methyl-2-(methylsulfinyl)-1H-imidazol-5-yl)pyridin-2-yl)acetamide formation at 10 to 100 uM; type: ADME, Macaca fascicularis, microsome
Outline: (§2)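 Test compound incubated at 10, 30 and 100 μM with liver microsomes from rat, Cynomolgus monkey or human, and metabolites monitored.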

Rattus norvegicus [11] = assay: Toxicity in Sprague-Dawley rat assessed as dyspnea at 2000 mg/kg, po administered via gavage measured on day 1 and 2; type: organism-based; settings: in vivo
[12] = AUC (0 to t) in male Sprague-Dawley rat at 30 mg/kg, po by LC-MS/MS analysis; type: ADME, organism-based; settings: in vivo
Outline: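 Rats of each sex received a single oral dose of 30 mg/kg. Plasma concentration–time profiles of parent were determined separately for females and males.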

[13] = AUC (infinity) in human at 20 mg, po administered as single dose; type: ADME, organism-based; design: dose 20 mg, time infinity, route oral; settings: in vivo
Outline: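 Placebo-controlled, single-blind, randomized, consecutive-dosing study in healthy subjects given single oral doses, with 10 mg also given fasting and fed in a crossover. Plasma parent and active metabolite were measured predose and from 0.25 to 36 h post dose. PK parameters were derived from individual concentration–time profiles and reported as means.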

[14] = molecular target: Mitogen-activated protein kinase 10 (Homo sapiens) (UniProt P53779); assay: Inhibition of JNK3 (unknown origin) at 10 uM relative to control
[15] = AUC (0 to infinity) in mongrel dog at 30 mg/kg, po by LC-MS/MS analysis; type: ADME, organism-based, Canis lupus familiaris; design: dose 30 mg/kg, time infinity, route oral; settings: in vivo
Outline: (§3)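 Two mongrel dogs received a single oral dose of 30 mg/kg. Blood was sampled from 0.25 to 24 h and plasma parent concentrations were determined.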

[16] = Drug metabolism in human primary hepatocytes assessed as CBS-3846 formation at 10 to 100 uM; type: ADME, cell-based, Hepatocyte
Lymphocyte = assay: Clastogenicity in human lymphocytes in presence of S9 fraction by microneucleus test; type: toxicity, cell-based
Outline: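 Cytogenetic clastogenicity assay in cultured human lymphocytes, run with and without S9 mix.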

[17] = AUC (0 to t) in mongrel dog at 30 mg/kg, po by LC-MS/MS analysis; type: ADME, organism-based, Canis lupus familiaris; settings: in vivo; outline: as §3
[18] = molecular target: Dual specificity mitogen-activated protein kinase kinase 7 (Homo sapiens) (UniProt O14733); assay: Inhibition of MKK7beta (unknown origin) at 10 uM relative to control
[19] = Drug metabolism in human primary hepatocytes assessed as CBS-3728 formation at 10 to 100 uM; type: ADME, cell-based, Hepatocyte
[20] = molecular target: Voltage-gated inwardly rectifying potassium channel KCNH2 (Homo sapiens, UniProt Q12809); assay: Inhibition of human ERG expressed in HEK293 cells by patch clamp method; type: cell-based
Rattus norvegicus [21] = assay: Toxicity in Sprague-Dawley rat assessed as increase in histopathological changes at 150 mg/kg, po administered via gavage for daily 28 days followed by 2 weeks off without dosing; type: organism-based; settings: in vivo
Liver = assay: Drug metabolism in rat liver microsomes assessed as 4-(4-(4-fluorophenyl)-1-methyl-2-(methylsulfonyl)-1H-imidazol-5-yl)pyridin-2-amine formation at 10 to 100 uM; type: ADME, microsome; outline: as §2
Cynomolgus monkey = assay: In vivo inhibition of P38 MAPKalpha in cynomolgus monkey assessed as decrease in TNFalpha level in LPS-stimulated whole blood at 12 mg/kg, po pretreated followed by LPS addition measured after 1 day relative to control; type: functional; settings: Macaca fascicularis
Outline: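 Cynomolgus monkeys were dosed orally, then whole blood was stimulated ex vivo with LPS. TNFα release was compared with vehicle-dosed animals.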

[22] = molecular target: Dual specificity mitogen-activated protein kinase kinase 6 (Homo sapiens) (UniProt P52564); assay: Inhibition of MKK6 (unknown origin) assessed as decrease in p38alpha MAPK phosphorylation at 10 uM relative to control
[23] = molecular target: Receptor-interacting serine/threonine-protein kinase 2 (Homo sapiens) (UniProt O43353); assay: Inhibition of RIPK2 (unknown origin) at 10 uM relative to control
Mus musculus [24] = assay: Antiarthritic activity in human TNF transgenic mouse model assessed as reduction in synovitis at 20 to 50 mg/kg/day, po for 10 weeks; type: functional, organism-based
Outline: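 Heterozygous human TNF transgenic mice (8 per group) were dosed orally for ten weeks with 20 or 50 mg/kg/day as a methylcellulose suspension, alongside vehicle and infliximab i.p. controls. Joint swelling and grip strength were scored weekly, and hind paws were examined histologically at the end.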

Rattus norvegicus [25] = assay: Toxicity in Sprague-Dawley rat assessed as hypoactivity at 2000 mg/kg, po administered via gavage measured on day 1 and 2; type: organism-based; settings: in vivo
Rattus norvegicus [26] = assay: Toxicity in single po dosed rat assessed as effect on respiratory rate at 30 mg/kg, po administered as single dose; type: organism-based; settings: in vivo
[27] = Drug metabolism in human urine assessed as 4-(4-(4-fluorophenyl)-1-methyl-2-(methylsulfinyl)-1H-imidazol-5-yl)pyridin-2-amine formation at 10 to 50 mg, po administered as single dose after 36 hrs; type: ADME, organism-based; settings: in vivo; outline: as §1

Sequence of Mitogen-activated protein kinase 11 (Homo sapiens) (Q15759 whole entry): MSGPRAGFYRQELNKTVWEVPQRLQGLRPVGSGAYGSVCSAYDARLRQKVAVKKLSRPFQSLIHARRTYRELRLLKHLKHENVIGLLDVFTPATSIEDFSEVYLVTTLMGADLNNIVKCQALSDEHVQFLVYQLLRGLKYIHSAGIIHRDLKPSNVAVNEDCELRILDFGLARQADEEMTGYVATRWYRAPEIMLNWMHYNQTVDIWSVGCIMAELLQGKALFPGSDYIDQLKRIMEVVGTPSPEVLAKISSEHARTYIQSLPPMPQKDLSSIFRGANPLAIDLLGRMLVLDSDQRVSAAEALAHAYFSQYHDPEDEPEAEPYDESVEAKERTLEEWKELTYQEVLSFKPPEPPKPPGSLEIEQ
Sequence of Mitogen-activated protein kinase 12 (Homo sapiens) (P53778 whole entry): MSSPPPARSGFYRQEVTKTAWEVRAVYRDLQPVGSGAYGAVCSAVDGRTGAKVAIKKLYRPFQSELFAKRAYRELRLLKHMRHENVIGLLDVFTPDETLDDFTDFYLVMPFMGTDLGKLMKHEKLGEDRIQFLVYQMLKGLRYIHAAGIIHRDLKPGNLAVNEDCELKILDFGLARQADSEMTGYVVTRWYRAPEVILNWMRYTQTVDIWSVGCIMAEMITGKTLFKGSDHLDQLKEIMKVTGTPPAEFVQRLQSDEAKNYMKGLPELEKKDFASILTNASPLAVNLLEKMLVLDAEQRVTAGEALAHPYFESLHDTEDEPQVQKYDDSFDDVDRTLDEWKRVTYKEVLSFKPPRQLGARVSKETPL
Sequence of Dual specificity mitogen-activated protein kinase kinase 6 (Homo sapiens) (P52564 whole entry): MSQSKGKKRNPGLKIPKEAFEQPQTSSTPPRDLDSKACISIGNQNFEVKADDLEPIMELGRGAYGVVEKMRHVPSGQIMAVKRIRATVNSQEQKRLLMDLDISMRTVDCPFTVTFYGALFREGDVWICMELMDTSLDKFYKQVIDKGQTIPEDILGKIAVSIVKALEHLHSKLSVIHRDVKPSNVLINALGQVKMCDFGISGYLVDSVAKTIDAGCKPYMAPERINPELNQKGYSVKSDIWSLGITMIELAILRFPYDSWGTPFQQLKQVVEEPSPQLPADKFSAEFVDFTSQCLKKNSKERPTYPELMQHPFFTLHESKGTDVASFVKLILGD
Sequence of Voltage-gated inwardly rectifying potassium channel KCNH2 (Q12809 whole entry): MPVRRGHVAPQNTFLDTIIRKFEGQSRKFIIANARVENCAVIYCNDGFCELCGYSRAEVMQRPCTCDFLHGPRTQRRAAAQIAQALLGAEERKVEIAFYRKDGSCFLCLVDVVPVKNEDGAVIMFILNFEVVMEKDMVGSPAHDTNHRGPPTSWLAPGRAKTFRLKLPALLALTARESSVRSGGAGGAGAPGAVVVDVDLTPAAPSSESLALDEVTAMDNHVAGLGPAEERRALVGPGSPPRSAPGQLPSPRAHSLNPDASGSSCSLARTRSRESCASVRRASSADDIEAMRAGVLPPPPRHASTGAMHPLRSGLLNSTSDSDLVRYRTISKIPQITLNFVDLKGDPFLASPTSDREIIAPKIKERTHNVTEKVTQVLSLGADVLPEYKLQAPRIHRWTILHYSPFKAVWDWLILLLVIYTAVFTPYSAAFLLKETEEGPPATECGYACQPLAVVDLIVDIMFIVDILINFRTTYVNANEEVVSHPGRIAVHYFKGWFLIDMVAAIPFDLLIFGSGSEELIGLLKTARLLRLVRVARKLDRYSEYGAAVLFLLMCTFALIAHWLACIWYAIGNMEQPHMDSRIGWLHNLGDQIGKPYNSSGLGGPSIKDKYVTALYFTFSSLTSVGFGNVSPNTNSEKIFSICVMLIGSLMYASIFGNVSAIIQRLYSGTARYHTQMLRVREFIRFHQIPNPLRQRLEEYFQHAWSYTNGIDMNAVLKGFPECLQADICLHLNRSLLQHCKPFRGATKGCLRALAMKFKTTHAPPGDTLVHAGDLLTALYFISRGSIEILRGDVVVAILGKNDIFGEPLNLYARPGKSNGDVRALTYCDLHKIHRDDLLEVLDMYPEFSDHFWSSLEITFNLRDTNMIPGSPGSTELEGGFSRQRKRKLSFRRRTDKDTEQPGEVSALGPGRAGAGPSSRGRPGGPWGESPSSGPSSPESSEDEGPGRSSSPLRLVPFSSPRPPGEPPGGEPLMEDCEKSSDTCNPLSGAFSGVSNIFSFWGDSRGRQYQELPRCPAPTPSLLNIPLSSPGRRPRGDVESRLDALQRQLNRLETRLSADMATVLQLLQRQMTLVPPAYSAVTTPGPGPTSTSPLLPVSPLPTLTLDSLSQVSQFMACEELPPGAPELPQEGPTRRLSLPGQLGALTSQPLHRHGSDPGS
Sequence of Dual specificity mitogen-activated protein kinase kinase 7 (Homo sapiens) (O14733 whole entry): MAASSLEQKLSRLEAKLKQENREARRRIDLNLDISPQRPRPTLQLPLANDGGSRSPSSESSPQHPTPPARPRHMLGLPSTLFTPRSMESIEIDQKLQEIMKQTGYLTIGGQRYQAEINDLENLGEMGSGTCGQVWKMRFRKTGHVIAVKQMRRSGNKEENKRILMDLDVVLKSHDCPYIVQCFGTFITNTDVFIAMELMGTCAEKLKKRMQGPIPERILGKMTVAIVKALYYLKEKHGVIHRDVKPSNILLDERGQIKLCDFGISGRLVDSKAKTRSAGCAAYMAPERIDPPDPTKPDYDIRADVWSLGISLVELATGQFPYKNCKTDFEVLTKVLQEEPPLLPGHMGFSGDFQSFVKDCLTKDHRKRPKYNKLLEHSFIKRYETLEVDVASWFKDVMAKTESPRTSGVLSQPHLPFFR
Sequence of Receptor-interacting serine/threonine-protein kinase 2 (Homo sapiens) (O43353 whole entry): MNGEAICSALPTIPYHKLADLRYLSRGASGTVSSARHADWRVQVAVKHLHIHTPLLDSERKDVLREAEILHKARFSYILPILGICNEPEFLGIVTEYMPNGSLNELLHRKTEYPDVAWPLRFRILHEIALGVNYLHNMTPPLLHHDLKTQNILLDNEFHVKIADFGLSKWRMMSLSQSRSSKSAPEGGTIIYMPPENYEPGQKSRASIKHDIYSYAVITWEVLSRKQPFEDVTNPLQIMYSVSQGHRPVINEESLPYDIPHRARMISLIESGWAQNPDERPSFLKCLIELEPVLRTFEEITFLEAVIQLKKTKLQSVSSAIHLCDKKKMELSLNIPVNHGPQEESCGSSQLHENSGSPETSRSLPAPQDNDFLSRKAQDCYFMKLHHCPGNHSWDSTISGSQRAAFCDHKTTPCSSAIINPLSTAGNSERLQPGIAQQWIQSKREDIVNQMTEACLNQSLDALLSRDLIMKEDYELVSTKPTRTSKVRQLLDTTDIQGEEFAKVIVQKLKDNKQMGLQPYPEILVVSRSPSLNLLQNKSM
Sequence of Mitogen-activated protein kinase 14 (Q16539 whole entry): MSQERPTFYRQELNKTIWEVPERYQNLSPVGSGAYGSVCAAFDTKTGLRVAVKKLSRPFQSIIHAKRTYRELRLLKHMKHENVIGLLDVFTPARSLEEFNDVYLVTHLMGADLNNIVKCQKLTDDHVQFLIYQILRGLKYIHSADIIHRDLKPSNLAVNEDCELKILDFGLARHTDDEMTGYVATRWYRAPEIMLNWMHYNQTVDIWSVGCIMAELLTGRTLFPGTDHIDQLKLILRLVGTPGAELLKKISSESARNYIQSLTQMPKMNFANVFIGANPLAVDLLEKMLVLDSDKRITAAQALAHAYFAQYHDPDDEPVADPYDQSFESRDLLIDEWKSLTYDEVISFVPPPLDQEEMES
Sequence of Mitogen-activated protein kinase 10 (Homo sapiens) (P53779 whole entry): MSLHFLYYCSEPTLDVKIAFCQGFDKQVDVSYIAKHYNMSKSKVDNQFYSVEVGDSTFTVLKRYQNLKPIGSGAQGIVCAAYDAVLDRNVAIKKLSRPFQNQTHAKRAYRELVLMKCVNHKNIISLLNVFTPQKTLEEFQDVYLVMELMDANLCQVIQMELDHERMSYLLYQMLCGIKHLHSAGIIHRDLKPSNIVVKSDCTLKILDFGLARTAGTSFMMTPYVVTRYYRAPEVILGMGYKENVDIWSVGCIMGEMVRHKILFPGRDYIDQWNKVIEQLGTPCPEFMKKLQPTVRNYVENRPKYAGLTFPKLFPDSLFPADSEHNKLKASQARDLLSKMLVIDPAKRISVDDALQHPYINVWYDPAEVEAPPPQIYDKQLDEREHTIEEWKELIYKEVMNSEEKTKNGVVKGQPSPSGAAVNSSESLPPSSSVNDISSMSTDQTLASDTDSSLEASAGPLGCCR

With `Cn1c([S+](C)[O-])nc(-c2ccc(F)cc2)c1-c1ccnc(N)c1` (stereo not given) the inhibition [1] was “inactive”, the inhibition [2] was “inactive” and the inhibition [3] was “inactive”.

With `CC(=O)Nc1cc(-c2c(-c3ccc(F)cc3)nc([S+](C)[O-])n2C)ccn1` (stereo not given) the dose excreted at 36 h [4] was 6%, the Activity (Rattus norvegicus [5]) was “Toxic” and the concentration at 1.5 h [6] was 526 ng/mL. It also gave a Papp at 10 µM [7] of 18.5 ×10⁻⁶ cm/s, an inhibition in vivo at 10 mg/kg (Mus musculus [8]) of 84% and an AUC(0-inf) [9] of 120 µM·h. For the same compound, the Drug metabolism [10] was “Metabolite_Detected”, the Activity (Rattus norvegicus [11]) was “Toxic” and the AUC(0-t) [12] was 29.8 µM·h. For the same compound, the AUC(0-inf) [13] was 2.24 µM·h, the inhibition [14] was 76% and the AUC(0-inf) [15] was 96.8 µM·h. For the same compound, the Drug metabolism [16] was “Metabolite_Detected”, the Activity (Lymphocyte) was “Non-Toxic” and the AUC(0-t) [17] was 95 µM·h. The inhibition [18] was 101%, the Drug metabolism [19] was “Metabolite_Detected” and the IC50 [20] was 213 µM. For the same compound, the Activity (Rattus norvegicus [21]) was “Toxic”, the Drug metabolism (Liver) was “Metabolite_Detected” and the inhibition in vivo at 12 mg/kg (Cynomolgus monkey) was 50%. For the same compound, the inhibition [22] was 62%, the inhibition [23] was 33% and the Activity (Mus musculus [24]) was “Active”. For the same compound, the Activity (Rattus norvegicus [25]) was “Toxic”, the Activity (Rattus norvegicus [26]) was “Non-Toxic” and the Drug excretion [27] was 6 %ID.
